Source: PubChem
rCAG RNA binder – molecules binding r(CAG) RNA repeats | hit rate 1.3% among 370,000 | inhibition, % at 3 µM | r(CAG) RNA repeat, TO-PRO-1 dye displacement fluorescence;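 active = inhibition above the plate cutoff, the mean of all test compounds on that plate plus 3 SD, cut at about 35% in these data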;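 also: 0% = DMSO alone and 100% = 100 µM mitoxantrone as full dye displacement; higher means more dye released from RNA so lower well fluorescence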
mABHD4 FP – ABHD4 (mouse) inhibition, primary FP screen; purified mABHD4, FP-Rh probe fluorescence polarization; Q8VD66; hit rate 0.54% among 370,000; inhibition, % at 8.92 µM;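 active = inhibition exceeding the mean over every tested compound plus 3 SD, cut at about 30% in these data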;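 also: 0% = plate median of compound wells and 100% = S159A mutant with DMSO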
Target sequence (Q8VD66 whole entry, looked up): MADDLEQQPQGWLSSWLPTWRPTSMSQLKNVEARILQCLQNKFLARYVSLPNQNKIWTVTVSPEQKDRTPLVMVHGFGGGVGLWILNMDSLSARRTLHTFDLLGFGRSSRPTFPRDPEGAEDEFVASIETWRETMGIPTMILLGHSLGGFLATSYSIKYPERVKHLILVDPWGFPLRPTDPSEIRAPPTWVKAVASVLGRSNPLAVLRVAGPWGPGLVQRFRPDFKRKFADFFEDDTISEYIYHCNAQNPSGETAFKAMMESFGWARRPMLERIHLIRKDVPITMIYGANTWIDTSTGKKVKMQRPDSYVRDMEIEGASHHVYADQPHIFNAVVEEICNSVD
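System: mouse ABHD4 enzyme, wild type / Medium: HEPES pH 7.0, NaCl, Pluronic buffer / Reagent: FP-Rh activity-based fluorescent probe / Control set: S159A mutant high control, sample median low control / Detection: fluorescence polarization with parallel and perpendicular emission, 525/598 nm / Schedule: 45 min + 60 min at 25 °C / Compound dosing: 8.92 µM, single dose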
PRMT1 inh – inhibitors of human PRMT1 | Q99873 | recombinant PRMT1, activity-based probe fluorescence polarization | inhibition, % at 2.79 µM | hit rate 1.3% among 370,000 | AID 652257;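 active = inhibition above about 21% made by adding two undisclosed values, limit read from the data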
Target sequence (Q99873 whole entry, looked up): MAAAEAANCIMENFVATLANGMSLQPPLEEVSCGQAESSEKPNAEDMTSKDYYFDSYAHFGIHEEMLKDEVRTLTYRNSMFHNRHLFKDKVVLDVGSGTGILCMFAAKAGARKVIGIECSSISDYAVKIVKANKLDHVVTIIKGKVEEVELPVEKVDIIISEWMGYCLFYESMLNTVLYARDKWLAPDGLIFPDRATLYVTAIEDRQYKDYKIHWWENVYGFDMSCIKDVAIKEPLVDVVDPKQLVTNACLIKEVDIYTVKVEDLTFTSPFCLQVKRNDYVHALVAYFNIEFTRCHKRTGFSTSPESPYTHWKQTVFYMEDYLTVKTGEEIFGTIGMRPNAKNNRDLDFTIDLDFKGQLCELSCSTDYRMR
SIAE primary – blocks human sialic acid acetylesterase; Q9HAT2; SIAE FP-Rh probe binding, fluorescence polarization; inhibition, % at 9.66 µM; hit rate 0.69% among 370,000;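 active = inhibition above a cutoff: mean of compounds within the control limits plus 3 SD of those, cut at about 17% in these data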;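 also: 0% = plate median of compound wells and 100% = probe without SIAE protein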
HTRA1 inh – blocks human HTRA1 serine peptidase | Q92743 | recombinant HTRA1, FP-rhodamine activity-based probe, fluorescence polarization | inhibition, % at 5.96 µM | hit rate 0.5% among 340,000 | AID 504803; in the data active = inhibition above about 36%;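 also: 0% = enzyme with DMSO and 100% = wells lacking enzyme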
PRMT1 confirm – confirmation of human PRMT1 inhibitors; AID 687036; inhibition, % at 2.79 µM; recombinant His-PRMT1, activity-based probe fluorescence polarization; shares compounds with PRMT1 inh; hit rate 42% among 3,300;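 active = mean inhibition across replicates above the hit cutoff derived for the earlier primary screen, cut at about 22% in these data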
mABHD4 conf – ABHD4 (mouse) inhibition, FP confirmation. inhibition, % at 8.92 µM. hit rate 55% among 1,800. purified mABHD4, FP-Rh probe fluorescence polarization. shares compounds with mABHD4 FP;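 active = mean inhibition across replicates above the hit cutoff set in the primary screen, cut at about 30% in these data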;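 also: 0% = wild-type ABHD4 with DMSO and 100% = catalytically dead S159A mutant with DMSO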
Active calls of the source: *; i = inactive; nt = no result shown. Most compounds without a hit are left out; they make up all but 3.3% or so of the library.

SMILES | rCAG RNA binder | mABHD4 FP | PRMT1 inh | SIAE primary | HTRA1 inh | PRMT1 confirm | others
O=C(/C=C/C(Cl)(Cl)Cl)Nc1ccc(Cl)cc1 | 2 | -5 | 3 | -11 | -24 | nt
CCCSC1=N/C(=C\C=C\c2ccco2)C(=O)S1 | 76* | 36* | 48* | 11 | 30 | 12 | mABHD4 conf=4
CC(=O)Nc1c(O)nc(SCC(=O)Nc2c(C)cccc2C)[nH]c1=O | 1 | 0 | 57* | -5 | -7 | 25*
O=C1NC(=O)C2(N1)C(=O)c1cccc3cccc2c13 (stereo not drawn) | -73 | 78* | 139* | 5 | 23 | 72* | mABHD4 conf=16
COC(=O)c1cccc(Cn2ccc3ccc(-c4ccc5ccn(C(=O)C6CCC6)c5c4)cc32)c1 | 13 | -3 | 1 | 3 | nt | nt
O=C(O)c1ccc(N2C(=O)CSC2=S)cc1 | 2 | -9 | 10 | -8 | 5 | nt
COc1ccc(/C=C2\SC(=O)N(CC(=O)Nc3cccc(C)c3)C2=O)cc1O | 21 | 3 | -3 | -27 | -28 | nt
COc1ccccc1N(C(C)=O)C1=C(Cl)C(=O)c2ccccc2C1=O | 6 | 39* | 94* | 6 | 23 | 89* | mABHD4 conf=46*
NC(CO)C(=O)NNCc1ccc(O)c(O)c1O (stereo not drawn) | 2 | 37* | 30* | 13 | 7 | 41* | mABHD4 conf=21
CN(CCC#N)c1ccc(/C=C(\C#N)c2ccccn2)cc1 | i | 89* | 194* | -6 | 0 | 0 | mABHD4 conf=-7
COc1ccc(/C=C2\N=C(c3ccccc3)N(c3ccc(C(=O)O)cc3)C2=O)cc1OC | 20 | -5 | 0 | -9 | -1 | nt
CC1=C(C(=O)O)N2C(=O)C(NC(=O)c3nn(C)cc3[N+](=O)[O-])C2SC1 (stereo not drawn) | 1 | 6 | 33* | -1 | nt | 44*
CCOc1ccc(/C=C2\CCCc3c2nc2ccccc2c3C(=O)O)cc1OC | nt | nt | nt | nt | 14 | nt
COc1ccc(C(=O)NCC2CCN(C(=O)C(=O)c3cccs3)CC2)c(OC)c1 | 0 | 9 | 3 | 0 | nt | nt
C[C@H]1[C@@H]2C[C@@]3(O[C@H](c4ccc(C(F)(F)F)cc4)N=C3C[C@@H]1c1ccccc1)N(Cc1ccncc1)C2=O | 1 | -10 | -3 | 4 | nt | nt
COc1ccc(OC)c(C2CC(=O)N3CN(c4ccccc4F)CSC3=C2C#N)c1 (stereo not drawn) | 34 | 3 | 33* | 1 | -5 | 22*
CN1c2ccsc2/C(=N/Nc2ccccc2)CS1(=O)=O | 6 | 32* | 38* | 5 | 33 | 1 | mABHD4 conf=5
Cc1cccc[n+]1CC(=O)/C=C1\N(C)c2ccccc2C1(C)C | -2 | -67 | -4 | -35 | -27 | nt
Nc1ncc(N=Nc2cc(C(=O)O)ccc2Cl)s1 | 10 | 42* | 26* | -3 | 5 | 29* | mABHD4 conf=62*
CCCCNC(=O)C1(C(=O)C2CC2)CC(c2ccccc2C(F)(F)F)=NO1 (stereo not drawn) | 0 | 5 | 3 | 3 | nt | nt
O=C(Cn1cc([N+](=O)[O-])cn1)Nc1cccnc1 | 2 | 0 | -4 | 8 | 1 | nt
Cc1ccc(/C=C2/C(=O)c3ccc(C(=O)O)cc3C2=O)o1 | 32 | 34* | 41* | -23 | 22 | 39* | mABHD4 conf=-6
NC(=O)COC(=O)c1ccc(-c2ccccc2)cc1 | -1 | -5 | -1 | 13 | -3 | nt
O=C(Nc1ccccc1N1CCN(C(=O)c2ccccc2)CC1)c1ccc(Br)o1 | -2 | 4 | 2 | -4 | 1 | nt
COCc1cc(N2CCN(C(=O)OC(C)(C)C)C[C@H]2C)ccc1N1CC[C@H](O)C1 | 6 | 38* | 61* | 11 | nt | 1 | mABHD4 conf=9
SMILES | rCAG RNA binder | mABHD4 FP | PRMT1 inh | SIAE primary | HTRA1 inh | PRMT1 confirm | others
O=C(Nc1ccc(N2CCOCC2)c2nonc12)C1CCCC1 | 2 | 8 | -2 | 4 | 11 | nt
CCOc1ccc2nc(NS(=O)(=O)c3ccc(NC(C)=O)cc3)sc2c1 | 21 | 15 | 0 | 1 | -1 | nt
O=Cc1cn(CCC(=O)O)nc1-c1cccc(Br)c1 | 1 | -1 | 1 | -5 | -9 | nt
COC1=C(OC)C(=O)C(Sc2ccc3ccccc3c2)=CC1=O | 6 | 57* | 95* | 11 | 6 | 94* | mABHD4 conf=102*
O=C(COc1ccc(F)c(Cl)c1)N[C@H]1CCCN(CC2CC2)C1 | nt | 1 | -9 | -3 | nt | nt
O=C(CSc1ccccc1)NC1CCCCN(Cc2ccc(Cl)cc2)C1=O (stereo not drawn) | 1 | 0 | 2 | 1 | nt | nt
NC[C@H](Cc1ccccc1)NCCCCC1CCCCC1 | 9 | 19 | -1 | 6 | 6 | nt
O=C(NNC(=O)c1cccnc1)NC1CCCCC1 | -1 | 0 | -3 | 2 | 3 | nt
CCOc1cccc(=O)c2c(C)n(-c3ccc(C(=O)O)cc3)c(C)c12 | 28 | 39* | 37* | 1 | 8 | 12 | mABHD4 conf=25
CCOC(=O)c1ccc(NC(=O)Nc2ccc(OC)c(OC)c2)cc1 | 1 | 13 | -1 | 15 | 4 | nt
Cc1ccc(NC(=O)CSc2nnc(-c3ccco3)c(-c3ccco3)n2)cc1 | 41* | 41* | 37* | 6 | 31 | 77* | mABHD4 conf=36*
Cc1cc(C)nc(N2N=C(C(C)(C)C)CC2=O)n1 | -5 | -3 | 41* | 1 | 4 | 8
CCOC(=O)[C@@H]1C(c2c(OC)cc(OC)cc2OC)=NO[C@@H]1C(=O)OCC | -5 | 2 | -3 | 10 | 2 | nt
O=C(O)/C=C/C(=O)c1ccc2c(c1)CCc1ccccc1-2 | 20 | -2 | 56* | -13 | -15 | 72*
COc1ccc(S[C@]2(C(=O)N(C)C)CC(=O)N(C(=O)C3CC3)[C@@H]2c2ccc(OC)cc2)cc1 | 3 | 34* | 42* | -2 | nt | 34* | mABHD4 conf=32*
Nc1ccc2nc3c(=O)n(C4CCCCC4)c(=O)[nH]c3nc2c1 | i | 43* | 145* | 10 | 31 | 132* | mABHD4 conf=41*
O=c1[nH]c(-[n+]2ccc3ccccc3c2)c(/C=N/N=C(\[O-])c2ccccc2)s1 | -5 | 5 | 54* | 6 | 6 | 1
COc1ccc(CNC(=O)C2CCN(S(=O)(=O)c3ccc4nc5c(c(C(=O)O)c4c3)CC(C)CC5)CC2)cc1 (stereo not drawn) | 33 | -2 | -1 | 2 | 6 | nt
Oc1ccccc1/C=N/c1c(-c2ccco2)nc2ccccn12 | 7 | 52* | 27* | 15 | 29 | 6 | mABHD4 conf=4
COc1ccc(-n2c(C)cc(/C=C3\C(=O)NN(c4ccccc4)C3=O)c2C)cc1 | 5 | -1 | 1 | 4 | 1 | nt
Cc1ccc(-n2ccnc(SCC(=O)NC3CCCCC3)c2=O)cc1F | 0 | 7 | 26* | -2 | 0 | 7
O=C(C=Cc1ccco1)c1ccco1 | 25 | 32* | 43* | 3 | 9 | 11 | mABHD4 conf=12
CSc1ccc(C(c2c(C)[nH][nH]c2=O)c2c(C)[nH][nH]c2=O)cc1 | 8 | -9 | -2 | 9 | 3 | nt
